{"source": "paper PMC5598146", "about": "(Toxicology Reports, 2015)", "key": {"[1]": {"system": "bred female Crl:CD(SD) rats", "assay": "Definitive developmental toxicity study", "assay_type": "in vivo, rat", "method_in_brief": "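Bred female Crl:CD(SD) rats, 25/group, dosed once daily by oral gavage at 0, 250, 500 or 1000 mg/kg/day from gestation Days 6 through 20. Laparohysterectomy on gestation Day 21. Uteri, placentae and ovaries were examined; viable and dead fetuses, early and late resorptions, implantations and corpora lutea were counted; gravid uterine weight, net body weight and fetal weights were recorded.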"}, "[2]": {"assay": "Relative oral bioavailability of sodium, phosphate and hemisulfate salts in rats", "assay_type": "in vivo, Sprague-Dawley rats", "method_in_brief": "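Male Sprague-Dawley rats, 4/group, received a single 30 mg/kg oral gavage dose in 1% methylcellulose of either parent acid or its sodium, phosphate or sulfate salt. Jugular-catheter blood was drawn at about 15 and 30 min and at 1, 2, 4, 8 and 24 h. Plasma parent was measured by LC/MS/MS with an internal standard. Relative AUClast and Cmax were corrected for molecular-weight differences.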"}, "[3]": {"system": "Sprague-Dawley rats", "assay": "28-Day dose-range finding toxicity study", "assay_type": "in vivo, rat", "conditions": "28 days"}, "[4]": {"system": "Sprague-Dawley rats", "assay": "90-Day subchronic toxicity study", "assay_type": "in vivo, rat", "conditions": "90 days", "method_in_brief": "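Male and female Crl:CD(SD) rats, 20/sex/group, fed 0 (basal diet), 30, 60 or 100 mg/kg/day in the diet for 90 days. […] End-points: functional observation battery, motor activity, body weight gain, food consumption, hematology, clinical chemistry, urinalysis, organ weights, necropsy, and histopathology of at least 53 tissues (control and high dose only).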"}, "[5]": {"system": "S. typhimurium strains TA98 and TA100", "assay": "Abbreviated Ames", "assay_type": "cell-based", "conditions": "plate incorporation, up to 5000 μg/plate, ±S9", "method_in_brief": "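Salmonella TA98 and TA100 plate-incorporation assay per OECD 471, run with and without rat liver S9. Test compound and its decarboxylated impurity were tested at concentrations up to and including 5000 µg/plate, with vehicle and positive controls. Revertant colony counts were compared with vehicle control, and bacterial toxicity was recorded.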"}, "[6]": {"assay": "Dietary exposure estimate", "conditions": "100 mg/kg bw/day vs 2400 μg/day"}, "[7]": {"assay": "In vitro oxidative metabolism, rat liver microsomes", "assay_type": "in vitro ADME", "method_in_brief": "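Pooled mixed-gender liver microsomes (human or Sprague-Dawley rat) were incubated with test compound plus NADPH for 60 min at 37 °C, then quenched with acetonitrile. Controls: time-zero and 60-min incubations without NADPH, plus testosterone incubations to confirm microsomal activity. Metabolites were sought by LC/MS full-scan analysis with UV detection at 214, 240 and 254 nm.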"}, "[8]": {"assay": "Excretion in urine and feces of rats", "assay_type": "in vivo, Sprague-Dawley rats", "conditions": "10 mg/kg oral"}, "[9]": {"system": "human peripheral blood lymphocytes (HPBL)", "assay": "In vitro chromosome aberration test", "assay_type": "cell-based", "conditions": "125-500 ug/mL, 3 h ±S9, 20 h -S9", "method_in_brief": "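Human peripheral blood lymphocytes were exposed to the sodium salt of the test compound (0–500 µg/mL) per OECD 473, with solvent and positive controls (mitomycin C −S9, cyclophosphamide +S9). Exposures: 3 h and 20 h without S9, and 3 h with S9 from phenobarbital/5,6-benzoflavone-induced male Sprague-Dawley rat liver. Structural and numerical aberrations were scored at 125, 250 and 500 µg/mL for each condition.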"}, "[10]": {"system": "Swiss albino (CD-1) mice", "assay": "In vivo mouse micronucleus assay", "conditions": "500-2000 mg/kg bw oral, male mice"}, "[11]": {"conditions": "male, Sprague-Dawley, rat, plasma, po, 30 mg/kg"}, "[12]": {"conditions": "food ad-mix, male and female rats, highest dose tested"}}, "note": "Entries after “also recorded” stand apart in the source; their conditions may differ."}
{"smiles": "Cc1nc2cccc(OCC(C)(C)C(=O)NC(C)C)c2c(N)c1C(=O)O", "note": "[S9632, 4-amino-5-(3-(isopropylamino)-2,2-dimethyl-3-oxopropoxy)-2-methylquinoline-3-carboxylic acid]", "values": [{"measurement": "Corpora Lutea, Mean", "setting": "[1]; 250 mg/kg/d", "value": 16.3}, {"measurement": "Corpora Lutea, Total", "setting": "[1]; 250 mg/kg/d", "value": 407}, {"measurement": "Dead fetuses, Mean", "setting": "[1]; 250 mg/kg/d", "value": 0}, {"measurement": "Dead fetuses, Total", "setting": "[1]; 250 mg/kg/d", "value": 0}, {"measurement": "Fetal Wt., Mean", "setting": "[1]; 250 mg/kg/d", "value": 5.5, "unit": "g"}, {"measurement": "Fetuses Sex F, Mean", "setting": "[1]; 250 mg/kg/d", "value": 6.8}, {"measurement": "Fetuses Sex F, Total", "setting": "[1]; 250 mg/kg/d", "value": 169}, {"measurement": "Fetuses Sex M, Mean", "setting": "[1]; 250 mg/kg/d", "value": 7.6}, {"measurement": "Fetuses Sex M, Total", "setting": "[1]; 250 mg/kg/d", "value": 189}, {"measurement": "Implant. sites, Mean", "setting": "[1]; 250 mg/kg/d", "value": 15.3}, {"measurement": "Implant. sites, Total", "setting": "[1]; 250 mg/kg/d", "value": 382}, {"measurement": "Post-implant. loss, Mean", "setting": "[1]; 250 mg/kg/d", "value": 1.0}, {"measurement": "Post-implant. loss, Total", "setting": "[1]; 250 mg/kg/d", "value": 24}, {"measurement": "Pre-implant. loss, Mean", "setting": "[1]; 250 mg/kg/d", "value": 1.0}, {"measurement": "Pre-implant. loss, Total", "setting": "[1]; 250 mg/kg/d", "value": 25}, {"measurement": "Resorptions Early, Mean", "setting": "[1]; 250 mg/kg/d", "value": 1.0}, {"measurement": "Resorptions Early, Total", "setting": "[1]; 250 mg/kg/d", "value": 24}, {"measurement": "Resorptions Late, Mean", "setting": "[1]; 250 mg/kg/d", "value": 0}, {"measurement": "Resorptions Late, Total", "setting": "[1]; 250 mg/kg/d", "value": 0}, {"measurement": "Viable fetuses, Mean", "setting": "[1]; 250 mg/kg/d", "value": 14.3}, {"measurement": "Viable fetuses, Total", "setting": "[1]; 250 mg/kg/d", "value": 358}, {"measurement": "Malformations, fetuses (litters)", "setting": "[1]; 250 mg/kg/day", "value": "1(1)"}, {"measurement": "Corpora Lutea, Mean", "setting": "[1]; 500 mg/kg/d", "value": 16.8}, {"measurement": "Corpora Lutea, Total", "setting": "[1]; 500 mg/kg/d", "value": 421}, {"measurement": "Dead fetuses, Mean", "setting": "[1]; 500 mg/kg/d", "value": 0}, {"measurement": "Dead fetuses, Total", "setting": "[1]; 500 mg/kg/d", "value": 0}, {"measurement": "Fetal Wt., Mean", "setting": "[1]; 500 mg/kg/d", "value": 5.4, "unit": "g"}, {"measurement": "Fetuses Sex F, Mean", "setting": "[1]; 500 mg/kg/d", "value": 7.4}, {"measurement": "Fetuses Sex F, Total", "setting": "[1]; 500 mg/kg/d", "value": 184}, {"measurement": "Fetuses Sex M, Mean", "setting": "[1]; 500 mg/kg/d", "value": 7.1}, {"measurement": "Fetuses Sex M, Total", "setting": "[1]; 500 mg/kg/d", "value": 177}, {"measurement": "Implant. sites, Mean", "setting": "[1]; 500 mg/kg/d", "value": 15.3}, {"measurement": "Implant. sites, Total", "setting": "[1]; 500 mg/kg/d", "value": 383}, {"measurement": "Post-implant. loss, Mean", "setting": "[1]; 500 mg/kg/d", "value": 0.9}, {"measurement": "Post-implant. loss, Total", "setting": "[1]; 500 mg/kg/d", "value": 22}, {"measurement": "Pre-implant. loss, Mean", "setting": "[1]; 500 mg/kg/d", "value": 1.5}, {"measurement": "Pre-implant. loss, Total", "setting": "[1]; 500 mg/kg/d", "value": 38}, {"measurement": "Resorptions Early, Mean", "setting": "[1]; 500 mg/kg/d", "value": 0.5}, {"measurement": "Resorptions Early, Total", "setting": "[1]; 500 mg/kg/d", "value": 12}, {"measurement": "Resorptions Late, Mean", "setting": "[1]; 500 mg/kg/d", "value": 0.4}, {"measurement": "Resorptions Late, Total", "setting": "[1]; 500 mg/kg/d", "value": 10}, {"measurement": "Viable fetuses, Mean", "setting": "[1]; 500 mg/kg/d", "value": 14.4}, {"measurement": "Viable fetuses, Total", "setting": "[1]; 500 mg/kg/d", "value": 361}, {"measurement": "Malformations, fetuses (litters)", "setting": "[1]; 500 mg/kg/day", "value": "1(1)"}, {"measurement": "Corpora Lutea, Mean", "setting": "[1]; 1000 mg/kg/d", "value": 16.5}, {"measurement": "Corpora Lutea, Total", "setting": "[1]; 1000 mg/kg/d", "value": 413}, {"measurement": "Dead fetuses, Mean", "setting": "[1]; 1000 mg/kg/d", "value": 0}, {"measurement": "Dead fetuses, Total", "setting": "[1]; 1000 mg/kg/d", "value": 0}, {"measurement": "Fetal Wt., Mean", "setting": "[1]; 1000 mg/kg/d", "value": 5.6, "unit": "g"}, {"measurement": "Fetuses Sex F, Mean", "setting": "[1]; 1000 mg/kg/d", "value": 7.8}, {"measurement": "Fetuses Sex F, Total", "setting": "[1]; 1000 mg/kg/d", "value": 194}, {"measurement": "Fetuses Sex M, Mean", "setting": "[1]; 1000 mg/kg/d", "value": 7.2}, {"measurement": "Fetuses Sex M, Total", "setting": "[1]; 1000 mg/kg/d", "value": 181}, {"measurement": "Implant. sites, Mean", "setting": "[1]; 1000 mg/kg/d", "value": 15.7}, {"measurement": "Implant. sites, Total", "setting": "[1]; 1000 mg/kg/d", "value": 393}, {"measurement": "Post-implant. loss, Mean", "setting": "[1]; 1000 mg/kg/d", "value": 0.7}, {"measurement": "Post-implant. loss, Total", "setting": "[1]; 1000 mg/kg/d", "value": 18}, {"measurement": "Pre-implant. loss, Mean", "setting": "[1]; 1000 mg/kg/d", "value": 0.80}, {"measurement": "Pre-implant. loss, Total", "setting": "[1]; 1000 mg/kg/d", "value": 20}, {"measurement": "Resorptions Early, Mean", "setting": "[1]; 1000 mg/kg/d", "value": 0.7}, {"measurement": "Resorptions Early, Total", "setting": "[1]; 1000 mg/kg/d", "value": 18}, {"measurement": "Resorptions Late, Mean", "setting": "[1]; 1000 mg/kg/d", "value": 0}, {"measurement": "Resorptions Late, Total", "setting": "[1]; 1000 mg/kg/d", "value": 0}, {"measurement": "Viable fetuses, Mean", "setting": "[1]; 1000 mg/kg/d", "value": 15.0}, {"measurement": "Viable fetuses, Total", "setting": "[1]; 1000 mg/kg/d", "value": 375}, {"measurement": "Malformations, fetuses (litters)", "setting": "[1]; 1000 mg/kg/day", "value": "3(3)"}, {"measurement": "AUC(0-t)", "setting": "[2]; [11]", "value": "59.6 ± 26.1", "unit": "ng·h/mL"}, {"measurement": "Cmax", "setting": "[2]; [11]", "value": "38.7 ± 24.5", "unit": "ng/mL"}, {"measurement": "%Cmax Relative to S9632", "setting": "[2]; single oral 30 mg/kg, male rats, corrected for molecular weight", "value": 100.0, "unit": "%"}, {"measurement": "Findings", "setting": "[3]; 10, 30, 100 mg/kg/day food ad-mix", "value": "No test-article related findings"}, {"measurement": "NOEL", "setting": "[3]; [12]", "value": 100, "unit": "mg/kg/day"}, {"measurement": "Findings", "setting": "[4]; 30, 60, 100 mg/kg/day food ad-mix", "value": "No test-article related findings"}, {"measurement": "NOEL", "setting": "[4]; [12]", "value": 100, "unit": "mg/kg/day"}, {"measurement": "Mutagenicity, result", "setting": "[5]", "value": "not mutagenic"}, {"measurement": "NOAEL (90-day) relative to estimated dietary exposure", "setting": "[6]", "value": 2500, "unit": "times"}, {"measurement": "Metabolism (Phase I biotransformations)", "setting": "[7]; 10 µM, 60 min, 37 °C, NADPH", "value": "not metabolized; also recorded: No Phase I biotransformations"}, {"measurement": "Level above which no metabolism was observed", "setting": "[7]; 60 min incubation", "value": "≤ 0.1 % of the parent drug"}, {"measurement": "Oxidative metabolites (M + 16) in fecal samples", "setting": "[8]", "value": "not detectable"}, {"measurement": "Oxidative metabolites (M + 16) in urine", "setting": "[8]", "value": "trace amounts"}, {"measurement": "Chromosome aberration (in vitro), result", "setting": "[9]", "value": "Negative"}, {"measurement": "Micronucleus formation (in vivo), result", "setting": "[10]", "value": "did not induce micronuclei; also recorded: Negative"}]}
